Measured values reported in PMC6207383 (International Journal of Nanomedicine, 2018).

What was measured:
[1] = tested on: HepG2-TS; assay: CCK-8 cytotoxicity assay in HepG2 tumor spheres; type: cell-based, human
Procedure, shortened: (§1)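 Cells seeded at 5×10^3/well and left overnight at 37°C to attach. They were then exposed for 48 h to graded concentrations of each agent alone or combined at fixed molar ratios (4:1, 2:1, 1:1, 1:2, 1:4). CCK-8 was added for about 2 h and A450 read. Viability = (AE–AB)/(AC–AB)×100%, using untreated and blank wells. HepG2 were grown in DMEM/10% FBS. Spheres were grown in DMEM-F12 with B27, ITS, 20 ng/mL EGF and bFGF, dissociated with Accutase and passed through a 100-µm sieve.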

[2] = tested on: HepG2 cells; assay: Colony formation assay; type: cell-based, human; conditions: DOX and ELC 0.01 µM, 24 hours treatment, 8–10 days growth
Procedure, shortened: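 HepG2 cells were maintained in DMEM with 10% FBS and penicillin/streptomycin at 37°C, 5% CO2. They were seeded at 1×10^5 cells/well, left overnight, then exposed 24 h to free or nanoparticle test compounds (each drug at 0.01 µM final). Cells were trypsinized, reseeded at 800 cells/well and grown 8–10 days at 37°C. Colonies were stained with 1% crystal violet for 20 min at room temperature and counted by microscope.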

[3] = tested on: HepG2 cells; assay: Tumor sphere formation assay; type: cell-based, human; conditions: DOX and ELC 0.15 µM, 7 days
Procedure, shortened: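 Trypsinized HepG2 cells were seeded at 500 cells/well in ultra-low-attachment wells in DMEM/F12 with 1× B27, 1× ITS, 20 ng/mL EGF and 20 ng/mL bFGF, then left overnight. Cells were exposed to free or nanoparticle test compounds (each drug at 0.15 µM final). After 7 days, tumor spheres were counted by microscope.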

[4] = Tissue distribution study in vivo; parameters: species or system BALB/c nude mice; conditions: iv 10 µg DiR per mouse, 2–24 hours
Procedure, shortened: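 Male BALB/c nude mice (4–6 weeks, about 20 g) bore subcutaneous right-back tumours from 2×10^6 HepG2 cells. At about 300 mm3 they were randomised to saline, free DiR or DiR-loaded nanoparticles, given as a single tail-vein injection. Imaging was under isoflurane at 745/820 nm excitation/emission, at 2, 4, 6, 8, 12 and 24 h. At 24 h, excised organs and tumours were imaged and quantified as total radiant efficiency.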

[5] = tested on: HepG2 cells; assay: CCK-8 cytotoxicity assay in HepG2 cells; type: cell-based; conditions: Homo sapiens, HepG2, 48 h
Procedure, shortened: as §1

Row | DiR signals in real-time in vivo images [4] | SMILES | IC50 ([1]; HepG2-TS, 48 hours, CCK-8) | number of colonies formed [2] | tumor sphere formation [3] | IC50 [5] | IC50 ([1]; Homo sapiens, HepG2, 48 h)
1 | – | COc1cccc2c1C(=O)c1c(O)c3c(c(O)c1C2=O)C[C@@](O)(C(=O)CO)C[C@@H]3O[C@H]1C[C@H](N)[C@H](O)[C@H](C)O1 [DOX, doxorubicin] | 0.477 ± 0.0514 µM | reduced the formation of colonies compared with the control | decreased tumor sphere formation compared with that in the control | – | –
2 | No obvious DiR signals | CCCCCCCCCCCCCCCCCCN1/C(=C/C=C/C=C/C=C/C2=[N+](CCCCCCCCCCCCCCCCCC)c3ccccc3C2(C)C)C(C)(C)c2ccccc21.[I-] [free DiR] | – | – | – | – | –
3 | – | COc1cc2c(cc1OC)CN(CCc1ccc(NC(=O)c3cccc4c(=O)c5cccc(OC)c5[nH]c34)cc1)CC2 [ELC, elacridar] | – | reduced the formation of colonies compared with the control | decreased tumor sphere formation compared with that in the control | 9.27 ± 2.61 µM | 13.7 ± 4.27 µM
